For one assay, the system named is MDA-MB-435. Nature of the assay: Cytotoxic activity against human MDA-MB-435 cells after 96 hrs by luminescent cell viability assay. It is filed as functional, cell-based. The note with it: MDA-MB-435, 96 h.
Assay [1] deals with HeLa. Nature of the assay: Cytotoxicity against human HeLa cells at 230 uM after 24 hrs. It is filed as functional. In outline: (§1)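 HeLa cells plated at 1500 cells/well and held overnight at 37 °C, 5% CO2, then compound pinned in. After 24 h, fixed in 4% formaldehyde for 20 min, permeabilized with 0.5% Triton X-100 in PBS for 10 min and blocked. Actin stained with rhodamine-phalloidin for 20 min and DNA with Hoechst 33342.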

In a further assay the test system is UACC-257. Description: Cytotoxic activity against human UACC257 cells after 96 hrs by luminescent cell viability assay. The note with it: UACC-257, 96 h. It is filed as functional, cell-based.
The test system of another assay is MCF7. Nature of the assay: Cytotoxic activity against human MCF7 cells after 96 hrs by luminescent cell viability assay. It is filed as functional, cell-based. Conditions: MCF7, 96 h.
The next assay relates to DU-145. Nature of the assay: Cytotoxic activity against human DU145 cells after 96 hrs by luminescent cell viability assay. Conditions: DU-145, 96 h. It counts as functional, cell-based. Put shortly:
(§2)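 Cells in 96-well plates grown without compound or with continuous exposure to 1.5–50,000 nM test compound for 96 h. Growth read by CellTiter-Glo luminescence. IC50 is the concentration giving 50% growth inhibition relative to untreated cells. Two separate replicate experiments.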

The test system of assay [2] is HeLa. Nature of the assay: Cytotoxicity against human HeLa cells assessed as disruption of cytoskeleton at 230 uM after 24 hrs by rhodamine-phalloidin staining method. It counts as functional, cell-based. In outline:
as §1

The test system of assay [3] is HeLa. Description: Cytotoxicity against human HeLa cells assessed as nuclear blebbing at 230 uM after 24 hrs by hoechst 33342 staining method. It is filed as functional, cell-based. In outline: as §1
The test system of another assay is OVCAR-5. Description: Cytotoxic activity against human OVCAR5 cells after 96 hrs by luminescent cell viability assay. It counts as functional, cell-based. Conditions: OVCAR-5, 96 h.
The next assay relates to HCC 2998. Description: Cytotoxic activity against human HCC2998 cells after 96 hrs by luminescent cell viability assay. It is filed as functional, cell-based. The note with it: HCC 2998, 96 h.
A further assay has as its system SR. Nature of the assay: Cytotoxic activity against human SR cells after 96 hrs by luminescent cell viability assay. It counts as functional, cell-based.
The test system of a further assay is HT-29. Nature of the assay: Cytotoxic activity against human HT-29 cells after 96 hrs by luminescent cell viability assay. It counts as functional, cell-based. The note with it: HT-29, 96 h. In outline: as §2
The test system of the next assay is SF-539. Description: Cytotoxic activity against human SF539 cells after 96 hrs by luminescent cell viability assay. It counts as functional, cell-based. The note with it: SF-539, 96 h.
A further assay relates to BT-549. Nature of the assay: Cytotoxic activity against human BT549 cells after 96 hrs by luminescent cell viability assay. Conditions: BT-549, 96 h. It is filed as functional, cell-based. Put shortly: as §2
In another assay the test system is U-937. Description: Cytotoxic activity against human U937 cells after 96 hrs by luminescent cell viability assay. It counts as functional, cell-based. Conditions: U-937, 96 h.
Assay [4] can be described thus: Cytotoxic activity against human H522-T1 cells after 96 hrs by luminescent cell viability assay. The note with it: H522-T1, 96 h. It counts as functional, cell-based.
A further assay has as its system NCI-H460. Description: Cytotoxic activity against human H460 cells after 96 hrs by luminescent cell viability assay. Conditions: NCI-H460, 96 h. It counts as functional, cell-based. Put shortly: as §2

The IC50 is the concentration that gives 50% inhibition. Usually inhibition stands for the drop in the measured response relative to a control, in per cent. The low end stands for little suppression, the high end for strong suppression.

In brackets after ≈: the same amount, converted by molar mass. Activity calls are given as the source filed them. The calls are words filed in the database; no cut-off is given here. Where only a bound is given, the exact number is not on record here.

`O=C(O)c1cc2c([nH]c3ccc(O)cc32)c(C(=O)c2c[nH]cn2)n1` [HYRTIOCARBOLIN]: the IC50 was 3 µg/mL (≈ 9.31 µM) with MDA-MB-435; above 50 µg/mL with UACC-257; above 50 µg/mL with MCF7; 34 µg/mL (≈ 105 µM) in the assay on DU-145; above 50 µg/mL with OVCAR-5; above 50 µg/mL in the assay on HCC 2998. Further, the IC50 in the assay on SR was above 50 µg/mL; in the assay with HT-29 it was above 50 µg/mL; with SF-539 it was above 50 µg/mL; in the assay on BT-549, 45 µg/mL (≈ 140 µM); with U-937 it was 1.5 µg/mL (≈ 4.65 µM); in assay [4], 1.2 µg/mL (≈ 3.72 µM). In addition, in the assay with NCI-H460, the IC50 came to 17 µg/mL (≈ 52.7 µM). The compound further came in with an inhibition at 230 µM in the assay with HeLa [1] of 57%. The result in the assay on HeLa [2] and with HeLa [3] was Active.

Source of the values: ChEMBL document CHEMBL1154830, “A beta-carboline alkaloid from the Papua New Guinea marine sponge hyrtios reticulatus” (J Nat Prod, 2010).
